From ChEMBL document CHEMBL4152264, “Design, synthesis, antiproliferative activity and docking studies of quinazoline derivatives bearing 2,3-dihydro-indole or 1,2,3,4-tetrahydroquinoline as potential EGFR inhibitors” (Eur J Med Chem, 2018)
Active and inactive are the calls of the source. The calls are words filed in the database; no cut-off is given here.

Columns and labels:
[1] = tested on: A549; assay: Induction of apoptosis in human A549 cells assessed as necrotic cells at 0.5 uM after 48 hrs by Annexin V-FITC/propidium iodide staining based flow cytometry (reference value: 0.51%); format: functional
[2] = tested on: PC-3; assay: Antiproliferative activity against human PC3 cells after 72 hrs by MTT assay; format: functional, cell-based; settings: for IC50: PC-3, 72 h
How it was run: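 Cells grown in MEM with 10% FBS. About 4×10³ cells per well seeded and incubated 24 h at 37 °C, 5% CO₂. Compounds added at indicated final concentrations for 72 h. MTT at 5 µg/mL final for 4 h at 37 °C. Formazan dissolved in DMSO, absorbance read at 492 nm with 630 nm reference. Tested three times; IC50 is the mean of two determinations.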

[3] = tested on: A549; assay: Induction of morphological changes in human A549 cells assessed as chromatin condensation at 1.09 uM after 12 hrs by acridine orange staining based fluorescence microscopic method; format: functional, cell-based
How it was run: (§1)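 A549 cells, grown in MEM with 10% FBS, were exposed to compound for 12 h alongside an untreated control group. They were stained with acridine orange alone and viewed by inverted and fluorescence microscopy. Nuclear colour (green versus red), cell shrinkage, edge clarity, refraction and chromatin condensation were assessed visually.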

[4] = tested on: A549; assay: Induction of apoptosis in human A549 cells assessed as late apoptotic cells at 0.5 uM after 48 hrs by Annexin V-FITC/propidium iodide staining based flow cytometry (reference value: 2.07%); format: functional
[5] = target: Epidermal growth factor receptor (Homo sapiens, UniProt P00533); assay: Inhibition of wild type EGFR (unknown origin) using FAM-labeled peptide substrate after 10 mins by mobility shift assay
Sequence of Epidermal growth factor receptor (Homo sapiens, UniProt P00533) (P00533 whole entry): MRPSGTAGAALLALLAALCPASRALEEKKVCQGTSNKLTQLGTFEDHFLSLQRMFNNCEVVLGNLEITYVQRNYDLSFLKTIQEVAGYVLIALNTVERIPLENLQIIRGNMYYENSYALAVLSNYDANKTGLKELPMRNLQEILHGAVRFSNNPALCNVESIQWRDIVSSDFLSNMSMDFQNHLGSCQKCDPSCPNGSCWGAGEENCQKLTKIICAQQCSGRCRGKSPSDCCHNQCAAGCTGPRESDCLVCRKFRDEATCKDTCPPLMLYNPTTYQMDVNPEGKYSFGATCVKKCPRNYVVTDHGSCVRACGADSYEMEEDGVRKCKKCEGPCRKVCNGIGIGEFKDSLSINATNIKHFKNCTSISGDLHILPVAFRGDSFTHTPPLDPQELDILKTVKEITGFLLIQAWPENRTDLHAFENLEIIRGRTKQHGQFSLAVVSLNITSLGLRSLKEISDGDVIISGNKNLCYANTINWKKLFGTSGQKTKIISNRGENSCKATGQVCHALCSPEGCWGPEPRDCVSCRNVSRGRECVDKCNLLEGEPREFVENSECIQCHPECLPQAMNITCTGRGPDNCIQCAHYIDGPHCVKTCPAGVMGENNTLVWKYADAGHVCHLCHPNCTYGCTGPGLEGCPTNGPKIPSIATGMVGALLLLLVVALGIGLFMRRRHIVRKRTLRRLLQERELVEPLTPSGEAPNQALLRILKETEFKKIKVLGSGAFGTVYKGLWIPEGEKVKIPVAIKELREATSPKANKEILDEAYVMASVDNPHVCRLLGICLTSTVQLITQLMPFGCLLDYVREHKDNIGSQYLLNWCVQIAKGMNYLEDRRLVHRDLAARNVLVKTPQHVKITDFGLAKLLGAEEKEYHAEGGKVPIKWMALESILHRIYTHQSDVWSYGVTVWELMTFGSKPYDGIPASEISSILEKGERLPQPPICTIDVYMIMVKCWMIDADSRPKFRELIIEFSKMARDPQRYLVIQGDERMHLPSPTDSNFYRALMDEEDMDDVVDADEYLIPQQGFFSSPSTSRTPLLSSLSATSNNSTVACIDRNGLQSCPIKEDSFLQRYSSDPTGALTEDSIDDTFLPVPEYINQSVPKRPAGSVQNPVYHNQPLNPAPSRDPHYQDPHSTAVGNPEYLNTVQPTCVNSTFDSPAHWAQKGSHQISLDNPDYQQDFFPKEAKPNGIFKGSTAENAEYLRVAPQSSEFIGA

[6] = tested on: A549; assay: Antiproliferative activity against human A549 cells after 72 hrs by MTT assay; format: functional, cell-based; settings: for IC50: A549, 72 h
[7] = tested on: A549; assay: Induction of apoptosis in human A549 cells assessed as early apoptotic cells at 0.5 uM after 48 hrs by Annexin V-FITC/propidium iodide staining based flow cytometry (reference value: 5.61%); format: functional
[8] = tested on: A549; assay: Induction of apoptosis in human A549 cells assessed as live cells at 0.5 uM after 48 hrs by Annexin V-FITC/propidium iodide staining based flow cytometry (reference value: 91.81%); format: functional
[9] = tested on: A549; assay: Induction of apoptosis in human A549 cells at 1.09 uM after 12 hrs by acridine orange staining based fluorescence microscopic method; format: functional, cell-based; how it was run: as §1
[10] = tested on: A549; assay: Induction of morphological changes in human A549 cells assessed as cell shrinkage at 1.09 uM after 12 hrs by acridine orange staining based fluorescence microscopic method; format: functional; how it was run: as §1
[11] = target: Epidermal growth factor receptor (Homo sapiens, UniProt P00533, T790M); assay: Inhibition of wild type EGFR T790M mutant (unknown origin) using FAM-labeled peptide substrate after 10 mins by mobility shift assay
Sequence of Epidermal growth factor receptor (Homo sapiens, UniProt P00533, T790M) (P00533 25-1210 T790M limits assumed): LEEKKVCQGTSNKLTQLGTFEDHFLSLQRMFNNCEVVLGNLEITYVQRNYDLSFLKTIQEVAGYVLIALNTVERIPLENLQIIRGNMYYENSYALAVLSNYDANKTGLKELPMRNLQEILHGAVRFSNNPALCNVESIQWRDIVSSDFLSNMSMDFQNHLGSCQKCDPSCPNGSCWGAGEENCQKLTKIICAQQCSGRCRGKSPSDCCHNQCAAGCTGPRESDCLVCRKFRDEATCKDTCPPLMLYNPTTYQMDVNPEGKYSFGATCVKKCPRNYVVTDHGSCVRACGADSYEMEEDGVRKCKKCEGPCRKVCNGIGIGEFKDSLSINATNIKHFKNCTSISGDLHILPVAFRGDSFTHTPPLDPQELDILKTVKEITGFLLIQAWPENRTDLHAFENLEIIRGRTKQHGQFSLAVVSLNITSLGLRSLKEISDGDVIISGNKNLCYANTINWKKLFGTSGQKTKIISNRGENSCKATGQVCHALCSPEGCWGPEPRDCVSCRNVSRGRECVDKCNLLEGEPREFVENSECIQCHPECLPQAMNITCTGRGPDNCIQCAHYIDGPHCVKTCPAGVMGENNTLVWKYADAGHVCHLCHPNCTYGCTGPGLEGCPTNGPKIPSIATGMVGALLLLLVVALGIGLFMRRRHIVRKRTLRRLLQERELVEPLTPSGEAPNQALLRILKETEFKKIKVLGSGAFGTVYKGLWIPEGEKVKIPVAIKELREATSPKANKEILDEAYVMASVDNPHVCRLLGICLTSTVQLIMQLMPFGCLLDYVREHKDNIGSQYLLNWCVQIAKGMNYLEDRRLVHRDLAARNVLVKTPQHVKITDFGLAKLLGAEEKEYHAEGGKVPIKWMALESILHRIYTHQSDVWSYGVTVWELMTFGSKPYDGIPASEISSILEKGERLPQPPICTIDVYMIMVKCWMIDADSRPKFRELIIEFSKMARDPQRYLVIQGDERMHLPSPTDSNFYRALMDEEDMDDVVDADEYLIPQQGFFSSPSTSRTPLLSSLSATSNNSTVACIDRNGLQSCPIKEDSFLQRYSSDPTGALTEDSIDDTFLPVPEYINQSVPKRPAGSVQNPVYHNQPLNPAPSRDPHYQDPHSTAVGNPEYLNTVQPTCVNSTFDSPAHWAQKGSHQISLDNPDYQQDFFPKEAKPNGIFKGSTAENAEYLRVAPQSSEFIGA

[12] = tested on: MCF7; assay: Antiproliferative activity against human MCF7 cells after 72 hrs by MTT assay; format: functional, cell-based; settings: for IC50: MCF7, 72 h
[13] = Solubility of the compound in water; format: physicochemical; settings: buffer

SMILES	IC50 [2]	IC50 [5]	IC50 [6]	IC50 [11]	IC50 [12]	solubility [13]	also measured
C=CC(=O)Nc1cc2c(N3CCc4ccccc43)ncnc2cc1OC	5.94 µM		5.58 µM		11.7 µM	Insoluble	
CCC/C=C/C(=O)Nc1cc2c(N3CCCc4ccccc43)ncnc2cc1O[C@@H]1CCOC1	11.8 µM		7.32 µM		4.23 µM	Insoluble	
C/C=C/C(=O)Nc1cc2c(N3CCc4ccccc43)ncnc2cc1O[C@@H]1CCOC1	5.22 µM	0.029 µM	2.61 µM	0.192 µM	4.9 µM	Insoluble	
CC(C)=CC(=O)Nc1cc2c(N3CCCc4ccccc43)ncnc2cc1O[C@@H]1CCOC1	9.02 µM		7.91 µM		11.1 µM	Insoluble	
C/C=C/C(=O)Nc1cc2c(N3CCc4ccccc43)ncnc2cc1OC	8.12 µM		8.29 µM		4.03 µM	Insoluble	
CC/C=C/C(=O)Nc1cc2c(N3CCCc4ccccc43)ncnc2cc1O[C@@H]1CCOC1	14.3 µM		14.1 µM		14.4 µM	Insoluble	
C=C(C)C(=O)Nc1cc2c(N3CCc4ccccc43)ncnc2cc1OC	4.83 µM		7.32 µM		11.1 µM	Insoluble	
C/C=C/C(=O)Nc1cc2c(N3CCCc4ccccc43)ncnc2cc1OC	7.52 µM		8.19 µM		12.7 µM	Insoluble	
COc1cc2ncnc(N3CCc4ccccc43)c2cc1NC(=O)C=C(C)C	7.84 µM		6.27 µM		6.39 µM	Insoluble	
CC(C)=CC(=O)Nc1cc2c(N3CCc4ccccc43)ncnc2cc1O[C@@H]1CCOC1	4.62 µM		3.67 µM		15.7 µM	Insoluble	
CCC/C=C/C(=O)Nc1cc2c(N3CCc4ccccc43)ncnc2cc1O[C@@H]1CCOC1	9.23 µM		9.11 µM		4.55 µM	Insoluble	
COc1cc2ncnc(N3CCc4ccccc43)c2cc1NC(=O)/C=C/C(C)C	6.53 µM		6.41 µM		6.78 µM	Insoluble	
COc1cc2ncnc(N3CCCc4ccccc43)c2cc1NC(=O)/C=C/C(C)C	8.43 µM		3.45 µM		4.29 µM	Insoluble	
CC/C=C/C(=O)Nc1cc2c(N3CCc4ccccc43)ncnc2cc1OC	5.89 µM	0.017 µM	2.47 µM	0.186 µM	4.03 µM	Insoluble	
C=C(C)C(=O)Nc1cc2c(N3CCc4ccccc43)ncnc2cc1O[C@@H]1CCOC1	4.91 µM		16.6 µM		14.7 µM	Insoluble	
CC(C)/C=C/C(=O)Nc1cc2c(N3CCc4ccccc43)ncnc2cc1O[C@@H]1CCOC1	11.2 µM		8.52 µM		9.88 µM	Insoluble	
CC(C)/C=C/C(=O)Nc1cc2c(N3CCCc4ccccc43)ncnc2cc1O[C@@H]1CCOC1	8.51 µM		6.82 µM		4.68 µM	Insoluble	

Stronger by IC50 [2], values ahead:

IC50 [2]	IC50 [5]	IC50 [6]	IC50 [11]	IC50 [12]	solubility [13]	SMILES	also measured
1.23 µM	0.005 µM	1.09 µM	0.026 µM	1.34 µM		CN(C)C/C=C/C(=O)Nc1cc2c(N3CCc4ccccc43)ncnc2cc1O[C@@H]1CCOC1	Activity [1]: 0.81%; Activity [2]: Dose-dependent effect; Activity [3]: Active; Activity [4]: 4.59%; Activity [6]: Dose-dependent effect; Activity [7]: 14.59%; Activity [8]: 80.01%; Activity [9]: Active; Activity [10]: Active; Activity [12]: Dose-dependent effect
2.62 µM	0.003 µM	1.21 µM	0.034 µM	1.51 µM		COc1cc2ncnc(N3CCc4ccccc43)c2cc1NC(=O)/C=C/CN1CCCC1	
1.75 µM	0.072 µM	1.65 µM	0.107 µM	1.77 µM		COc1cc2ncnc(N3CCCc4ccccc43)c2cc1NC(=O)/C=C/CN(C)C	
4.18 µM	0.0454 µM	2.54 µM	0.115 µM	1.68 µM		COc1cc2ncnc(N3CCc4ccccc43)c2cc1NC(=O)/C=C/CN1CCCCC1	
2.65 µM	0.004 µM	1.98 µM	0.021 µM	2.62 µM		COc1cc2ncnc(N3CCc4ccccc43)c2cc1NC(=O)/C=C/CN1CCC(CO)CC1	
2.24 µM	0.033 µM	1.8 µM	0.162 µM	1.21 µM	Insoluble	CCC/C=C/C(=O)Nc1cc2c(N3CCCc4ccccc43)ncnc2cc1OC	
2.71 µM		9.32 µM		5.95 µM	Insoluble	C=CC(=O)Nc1cc2c(N3CCc4ccccc43)ncnc2cc1O[C@@H]1CCOC1	
4.24 µM		2.92 µM		3.16 µM	Insoluble	CCC/C=C/C(=O)Nc1cc2c(N3CCc4ccccc43)ncnc2cc1OC	
2.51 µM						CN(C)C/C=C/C(=O)Nc1cc2c(Nc3ccc(F)c(Cl)c3)ncnc2cc1O[C@@H]1CCOC1	Activity [1]: 0.86%; Activity [4]: 4.27%; Activity [7]: 13.53%; Activity [8]: 81.34%
